Assay results published in article PMC10938640 (Chemistry & biodiversity, 2023).
Entries after “also recorded” stand apart in the source; their conditions may differ.

Tests used:
[1] = Differential Nuclear Staining; assay type: cell-based, human; details: human, MCF-10A mammary epithelial cells
[2] = tested on: MDA-MB-231 triple-negative breast cancer cell line; assay: Differential Nuclear Staining; assay type: cell-based, human
[3] = tested on: CEM acute lymphoblastic leukemia cell line; assay: Differential Nuclear Staining; assay type: cell-based, human
Method in brief: (§1)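 Cells grown in RPMI-1640 with 10% heat-inactivated FBS and penicillin/streptomycin at 37 °C, 5% CO2, then seeded at 10,000/well and left overnight. Test compound given at […] for 48 h, with untreated, 1% v/v DMSO and 1 mM H2O2 controls, at least three technical replicates. Hoechst plus PI (1 μg/mL final) added for the last 2 h. Wells imaged at 4X, live/dead percentages scored, and CC50 derived by linear interpolation.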

[4] = tested on: Jurkat acute T cell leukemia cell line; assay: Differential Nuclear Staining; assay type: cell-based, human; details: 48 h exposure, DNS assay
Method in brief: as §1

[5] = tested on: Jurkat cells; assay: Reactive oxygen species; assay type: cell-based, human; details: 18 h, CC50 (4.36 μM) and 2x CC50 (8.72 μM) of 6h, H2O2 positive control, vs DMSO
[6] = tested on: Jurkat cells; assay: Cell cycle distribution analysis, NIM-DAPI; assay type: cell-based, human; details: 72 h
[7] = Solubility in the cytotoxicity experiment; assay type: physicochemical; details: could not be examined at concentrations higher than 1 μM; crystals formed
[8] = tested on: MCF-10A mammary epithelial cell line; assay: Differential Nuclear Staining; assay type: cell-based, human; details: MCF-10A, 72 h exposure, DNS assay
[9] = tested on: Jurkat cells; assay: Annexin V-FITC/PI apoptosis assay; assay type: cell-based, human; details: 24 h, CC50 (4.36 μM) and 2x CC50 (8.72 μM), vs vehicle control
[10] = tested on: Jurkat cells; assay: Mitochondrial depolarization assay, MitoProbe JC-1; assay type: cell-based, human; details: 5 h; for Cells with depolarized mitochondria: solvent 20.9%
[11] = 6h at CC25 (2.18 μM) and CC50 (4.36 μM), vs DMSO
[12] = MDA-MB-231, 72 h exposure, DNS assay

Row | Compound | CC50 at 72 h [1] | CC50 ([2]; Homo sapiens, MDA-MB-231, 72 h) | CC50 ([3]; Homo sapiens, 48 h) | CC50 ([4]; Homo sapiens, 48 h) | further results
1 | O=C1Nc2ccccc2C1=Cc1cn(-c2ccccc2)nc1-c1cc2ccccc2oc1=O [Compound 6f, 3-((3-(2-Oxo-2H-chromen-3-yl)-1-phenyl-1H-pyrazol-4-yl)methylene)indolin-2-one] | > 20 µM | > 20 µM | > 20 µM | > 20 µM | 
2 | OO [Compound H2O2, H2O2, reference compound] |  |  |  |  | ROS overproduction/accumulation [5]: displayed the highest amount of accumulated ROS; DNA fragmentation (sub G0/G1) [6, 11]: moderate but significant increase in DNA fragmentation (sub G0/G1)
3 | COc1ccc(-c2nn(-c3ccccc3)cc2C=C2C(=O)Nc3ccccc32)cc1 [Compound 6d, 3-((3-(4-Methoxyphenyl)-1-phenyl-1H-pyrazol-4-yl)methylene)indolin-2-one] | > 1 µM | > 1 µM | > 1 µM | > 1 µM | Solubility (result in words) [7]: poor solubility
4 | Cc1ccc2c(c1)C(=Cc1cn(-c3ccccc3)nc1-c1cc3ccccc3oc1=O)C(=O)N2 [Compound 6k, 5-methyl-3-((3-(2-oxo-2H-chromen-3-yl)-1-phenyl-1H-pyrazol-4-yl)methylene)indolin-2-one] | > 20 µM | > 20 µM | > 20 µM | > 20 µM | 
5 | Cc1ccc2c(c1)C(=Cc1cn(-c3ccccc3)nc1-c1ccc(Cl)cc1)C(=O)N2 [Compound 6j, 3-((3-(4-chlorophenyl)-1-phenyl-1H-pyrazol-4-yl)methylene)-5-methylindolin-2-one] | 8.59 ± 0.31 µM | > 20 µM | 7.66 ± 0.19 µM |  | 
6 | O=C1Nc2ccccc2C1=Cc1cn(-c2ccccc2)nc1-c1ccc([N+](=O)[O-])cc1 [Compound 6c, 3-((3-(4-Nitrophenyl)-1-phenyl-1H-pyrazol-4-yl)methylene)indolin-2-one] | > 20 µM | > 20 µM | > 20 µM | > 20 µM | 
7 | Cc1ccc(-c2nn(-c3ccccc3)cc2C=C2C(=O)Nc3ccccc32)cc1 [Compound 6b, 3-((1-Phenyl-3-(p-tolyl)-1H-pyrazol-4-yl)methylene)indolin-2-one] | > 1 µM | > 1 µM | > 1 µM | > 1 µM | Solubility (result in words) [7]: poor solubility
8 | Cc1ccc(-c2nn(-c3ccccc3)cc2C=C2C(=O)Nc3ccc(C)cc32)cc1 [Compound 6h, 5-methyl-3-((3-(1-phenyl)-3-(p-tolyl)-1H-pyrazol-4-yl)methylene)indolin-2-one] |  |  |  |  | CC50 [8]: 14.8 ± 1.48 µM; CC50 [2, 12]: > 20 µM; CC50 ([3]; CEM, 48 h exposure, DNS assay): 7.14 ± 0.92 µM; CC50 [4]: 4.36 ± 0.2 µM; Phosphatidylserine (PS) externalization / apoptosis [9]: induces a significant amount of PS externalization in a dose-response trend; also recorded: induced significant PS externalization; ROS overproduction/accumulation [5]: does not activate ROS overproduction and/or accumulation; also recorded: does not cause ROS accumulation; Mitochondrial depolarization (result in words) ([10]; CC50 and 2x CC50): does not cause mitochondrial depolarization; also recorded: No significant increase in cells with depolarized mitochondria; Cells with depolarized mitochondria ([10]; at 2x CC50, untreated 13.2%): 18.7%; Cells with depolarized mitochondria ([10]; at CC50, untreated 13.2%): 18.3%; DNA fragmentation (sub G0/G1) [6, 11]: moderate but significant increase in DNA fragmentation (sub G0/G1); also recorded: significant increase in DNA fragmentation (sub G0/G1; A); G0/G1 phase subpopulation [6, 11]: significant cell cycle arrest was seen in the G0/G1 subpopulation; also recorded: cell cycle arrest in the G0/G1 diploid phase; G2/M (tetraploid) phase subpopulation [6, 11]: small but also significant reduction in the G2/M (tetraploid) phase; also recorded: significant decrease in G2/M
9 | COc1cc([C@@H]2c3cc4c(cc3[C@@H](O[C@@H]3O[C@@H]5CO[C@@H](C)O[C@H]5[C@H](O)[C@H]3O)[C@H]3COC(=O)[C@H]23)OCO4)cc(OC)c1O [etoposide, reference compound] |  |  |  |  | DNA fragmentation (sub G0/G1) [6, 11]: moderate but significant increase in DNA fragmentation (sub G0/G1); S hyperdiploid phase subpopulation ([6]; control): significant arrest in the S hyperdiploid phase
10 | COc1ccc(-c2nn(-c3ccccc3)cc2C=C2C(=O)Nc3ccc(C)cc32)cc1 [Compound 6i, 3-((3-(4-methoxyphenyl)-1-phenyl-1H-pyrazol-4-yl)methylene)-5-methylindolin-2-one] | 9.37 ± 0.42 µM | > 20 µM | > 20 µM | > 20 µM | 
11 | Cc1ccc2c(c1)C(=Cc1cn(-c3ccccc3)nc1-c1ccccc1)C(=O)N2 [Compound 6g, 3-((1,3-diphenyl-1H-pyrazol-4-yl)methylene)-5-methylindolin-2-one] | 13 ± 0.49 µM | > 20 µM | > 20 µM | > 20 µM | 
12 | O=C1Nc2ccccc2C1=Cc1cn(-c2ccccc2)nc1-c1ccccc1 [Compound 6a] |  |  |  |  | CC50 [8]: > 1 µM; CC50 [2, 12]: > 1 µM; CC50 ([3]; CEM, 48 h exposure, DNS assay): > 1 µM; CC50 [4]: > 1 µM; Solubility (result in words) [7]: poor solubility
13 | O=C1Nc2ccccc2C1=Cc1cn(-c2ccccc2)nc1-c1ccc(Cl)cc1 [Compound 6e, 3-((3-(4-Chlorophenyl)-1-phenyl-1H-pyrazol-4-yl)methylene)indolin-2-one] | > 20 µM | > 20 µM | > 20 µM | > 20 µM | 
